Test results published in ChEMBL document CHEMBL1151889, “4,4-Dimethyl-1,2,3,4-tetrahydroquinoline-based PPARalpha/gamma agonists. Part. II: Synthesis and pharmacological evaluation of oxime and acidic head group structural variations” (Bioorg Med Chem Lett, 2009).

Legend:
Liver microsomes [1] = experiment: Metabolic stability in rat hepatocyte microsomes; format: ADME, Microsome
Mus musculus [2] = experiment: Effect on bodyweight in po dosed C57BL/6J ob/ob mouse assessed as body weight gain relative to untreated control; format: functional
Summary of the method: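 Male C57BL/6J ob/ob mice (n = 8–12 per dose) were randomized on glycemia and gavaged with 3 mg/kg daily for four days, between 3 and 5 pm, as a suspension in 1% hydroxyethyl cellulose (2.5 ml/kg). Body weight gain was each mouse's end-of-study minus starting weight. Groups were compared with control by ANOVA and one-tailed Dunnett's test.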

Liver microsomes [3] = experiment: Metabolic stability in human hepatocyte microsomes; format: ADME, Microsome
Mus musculus [4] = experiment: Lipid lowering effect in po dosed C57BL/6J ob/ob mouse assessed as triglyceride level relative to untreated control; format: functional
Summary of the method: (§1)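 Male C57BL/6J ob/ob mice (n = 8–12 per dose) were gavaged with 3 mg/kg daily for four days in 1% hydroxyethyl cellulose (2.5 ml/kg). On day five, heparinized retro-orbital plasma was collected under CO₂ anaesthesia. Plasma level was expressed as percent change from the mean of vehicle-treated mice. Groups were compared by ANOVA and one-tailed Dunnett's test.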

Mus musculus [5] = experiment: Glucose lowering effect in po dosed C57BL/6J ob/ob mouse assessed as insulin level relative to untreated control; format: functional; summary of the method: as §1
Caco-2 = experiment: Absorption in human Caco-2 cells; format: ADME, cell-based; parameters: concentration or dose not given beside the values
[6] = target: T1, Peroxisome proliferator-activated receptor alpha (Homo sapiens, UniProt Q07869); experiment: Agonist activity at human PPARalpha by Gal4 transactivation assay; format: functional
T1 sequence (Q07869 whole entry): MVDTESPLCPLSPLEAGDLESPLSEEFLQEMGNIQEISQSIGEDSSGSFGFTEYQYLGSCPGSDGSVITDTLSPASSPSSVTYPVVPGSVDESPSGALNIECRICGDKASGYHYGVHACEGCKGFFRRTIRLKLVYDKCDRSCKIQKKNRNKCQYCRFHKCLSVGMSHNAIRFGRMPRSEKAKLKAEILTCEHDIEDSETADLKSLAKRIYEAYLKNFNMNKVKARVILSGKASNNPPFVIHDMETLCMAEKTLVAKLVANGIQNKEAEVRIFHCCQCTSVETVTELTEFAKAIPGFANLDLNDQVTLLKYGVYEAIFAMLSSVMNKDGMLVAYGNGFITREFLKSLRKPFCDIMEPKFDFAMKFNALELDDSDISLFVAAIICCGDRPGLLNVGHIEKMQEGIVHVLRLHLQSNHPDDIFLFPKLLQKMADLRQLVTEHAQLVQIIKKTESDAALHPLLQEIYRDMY

[7] = target: T2, Peroxisome proliferator-activated receptor gamma (Homo sapiens, UniProt P37231); experiment: Displacement of [3H]rosiglitazone from human PPARgamma receptor
T2 sequence (P37231 whole entry): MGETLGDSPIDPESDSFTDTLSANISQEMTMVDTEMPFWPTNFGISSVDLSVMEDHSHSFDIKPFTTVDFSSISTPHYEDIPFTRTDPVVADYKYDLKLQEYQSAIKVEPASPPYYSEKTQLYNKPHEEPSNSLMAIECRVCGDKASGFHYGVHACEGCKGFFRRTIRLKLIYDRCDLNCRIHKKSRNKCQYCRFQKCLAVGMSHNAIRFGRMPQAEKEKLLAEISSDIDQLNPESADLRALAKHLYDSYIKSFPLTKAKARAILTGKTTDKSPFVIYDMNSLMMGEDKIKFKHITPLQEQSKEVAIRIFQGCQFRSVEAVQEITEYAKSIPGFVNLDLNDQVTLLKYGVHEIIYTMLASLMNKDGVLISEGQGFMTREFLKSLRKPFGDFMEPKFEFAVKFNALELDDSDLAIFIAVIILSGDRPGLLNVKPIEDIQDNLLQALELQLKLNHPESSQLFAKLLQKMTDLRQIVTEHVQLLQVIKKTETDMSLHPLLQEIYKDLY

[8] = target: T3, Peroxisome proliferator-activated receptor alpha (Homo sapiens) (UniProt Q07869); experiment: Agonist activity at human PPARalpha at transactivation EC50 by Gal4 transactivation assay relative to at 10 uM WY-14643
T3 sequence (whole entry): T1 sequence (Q07869 whole entry)

[9] = target: T2, Peroxisome proliferator-activated receptor gamma; experiment: Agonist activity at human PPARgamma by Gal4 transactivation assay; format: functional

SMILES | Stability (Liver microsomes [1]) [%] | Activity (Mus musculus [2]) [%] | Stability (Liver microsomes [3]) [%] | Activity (Mus musculus [4]) [%] | Activity (Mus musculus [5]) [%] | Activity (Caco-2) [%] | EC50 ([6]; read-out: EC50) [nM] | Ki [7] [nM] | Activity [8] [%] | EC50 ([9]; read-out: EC50) [nM] | EC50 [6] | EC50 [9]
CCO[C@@H](Cc1ccc(OCCN2CCC(C)(C)c3cc(/C(=N/OC)c4ccccc4)ccc32)cc1)C(=O)O | 0 | -33 | 0 | -5 | -20 | 100 |  |  |  |  |  | 
CCO[C@@H](Cc1ccc(OCCc2ccc(OS(C)(=O)=O)cc2)cc1)C(=O)O [TESAGLITAZAR] | 97 | 1.9 | 100 | -60 | -94 | 78 |  |  |  |  |  | 
C=CCO/N=C(\c1ccccc1)c1ccc2c(c1)C(C)(C)CCN2CCOc1ccc(C[C@H](OCC)C(=O)O)cc1 | 20 |  | 47 |  |  | 95 | 73 | 54.2 | 152 | 13 |  | 
CO/N=C(\c1ccccc1)c1ccc2c(c1)C(C)(C)CCN2CCOc1ccc(C[C@H](OC(C)=O)C(=O)O)cc1 |  |  |  |  |  |  |  | > 10000 |  |  | Not Active | Not Active
CO/N=C(\c1ccccc1)c1ccc2c(c1)C(C)(C)CCN2CCOc1ccc(C[C@H](OCC(F)(F)F)C(=O)O)cc1 | 18 | 304 | 27 | 9 | -17 | 100 | 1000 | 33 | 50 | 125 |  | 
CCOC(=O)N(CC(=O)O)Cc1ccc(OCCN2CCC(C)(C)c3cc(/C(=N/OC)c4ccccc4)ccc32)cc1 |  |  |  |  |  |  |  | > 10000 |  | 10000 | Not Active | 
CO/N=C(\c1ccccc1)c1ccc2c(c1)C(C)(C)CCN2CCOc1ccc(C[C@H](Nc2ccccc2C(=O)c2ccccc2)C(=O)O)cc1 |  |  |  |  |  | 22 | 10000 | 54 | 11 | 14 |  | 
CCO[C@@H](Cc1ccc(OCCN2CCC(C)(C)c3cc(/C(=N/OCc4ccccc4)c4ccccc4)ccc32)cc1)C(=O)O | 35 | 0.23 | 59 | -27 | 51 | 90 | 34 | 18.4 | 137 | 7 |  | 
CCO[C@@H](Cc1ccc(OCCN2CCC(C)(C)c3cc(/C(=N/OCC4CC4)c4ccccc4)ccc32)cc1)C(=O)O | 32 | 107 | 84 | -2 | -2 | 93 | 9 | 254 | 145 | 7.52 |  | 
CN(CCOc1ccc(CC2SC(=O)NC2=O)cc1)c1ccccn1 (stereo unspecified) [ROSIGLITAZONE] | 45 | 0.56 | 21 | -56 | -55 | 100 |  |  |  |  |  | 
